Experimental data reported in ChEMBL document CHEMBL1156280, “Design and synthesis of boron-containing PDE4 inhibitors using soft-drug strategy for potential dermatologic anti-inflammatory application” (Bioorg Med Chem Lett, 2010).

Experiments:
THP-1 [1] = assay: Antiinflammatory activity in human THP1 cells assessed as inhibition of IL5 release; type: functional, cell-based
THP-1 [2] = assay: Antiinflammatory activity in human THP1 cells assessed as inhibition of TNFalpha release; type: functional, cell-based
THP-1 [3] = assay: Antiinflammatory activity in human THP1 cells assessed as inhibition of IL2 release; type: functional, cell-based
THP-1 [4] = assay: Antiinflammatory activity in human THP1 cells assessed as inhibition of IFN-gamma release; type: functional, cell-based
THP-1 [5] = assay: Antiinflammatory activity in human THP1 cells assessed as inhibition of IL10 release; type: functional, cell-based
[6] = Inhibition of PDE4 at 10 uM
[7] = Inhibition of PDE4
Plasma [8] = assay: Metabolic stability in CD1 mouse plasma assessed as change in ester; type: ADME, cell-free
How it was run: (§1)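 Compounds at 5 µM final in female CD-1 mouse plasma (K2EDTA) or PBS pH 7.4, 37 °C with mild shaking for 1 h. A time-0 plate was held on ice. Reactions were quenched with internal standard in acetonitrile or methanol, then centrifuged, and the supernatant was analysed by LC/MS/MS for loss of ester and appearance of the corresponding acid. Triplicates, values are means.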

[9] = Chemical stability in phosphate buffer of pH 7.4 assessed as change in ester; type: physicochemical; settings: read-out: Activity; how it was run: as §1
[10] = Chemical stability in phosphate buffer of pH 7.4 assessed as formation of acid; type: physicochemical; how it was run: as §1
Plasma [11] = assay: Metabolic stability in CD1 mouse plasma assessed as change in formation of acid; type: ADME, cell-free; how it was run: as §1
[12] = Cmax in CD1 mouse at 100 mg/kg, sc; type: ADME, organism-based; parameters: dose 100 mg/kg, route subcutaneous; settings: in vivo
How it was run: (§2)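 Non-fasted CD-1 mice (n = 3 per group) received a single 100 mg/kg dose sc or po as a suspension in 1% carboxymethylcellulose. Plasma ester and its acid metabolite were followed over 6 h. Parameters came from a non-compartmental model, with bioavailability referenced to iv set at 100%.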

[13] = Half life in CD1 mouse at 25 mg/kg, iv; type: ADME, organism-based; parameters: dose 25 mg/kg, route intravenous; settings: in vivo
How it was run: (§3)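 A single 25 mg/kg iv dose in 1-methyl-2-pyrrolidone/propylene glycol/PEG-400 (10:40:50, v/v/v) was given to non-fasted CD-1 mice, n = 3. Plasma ester and acid were measured over 6 h. Non-compartmental analysis gave the PK parameters, and iv bioavailability was taken as 100%.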

[14] = Cmax in CD1 mouse at 100 mg/kg, po; type: ADME, organism-based; parameters: dose 100 mg/kg, route oral; settings: in vivo; how it was run: as §2
[15] = Oral bioavailability in CD1 mouse at 100 mg/kg; type: ADME, organism-based; settings: in vivo; how it was run: as §2
Mus musculus [16] = assay: Antiinflammatory activity in mouse assessed as inhibition of phorbol ester-induced ear edema at 1 mg/ear; type: functional
[17] = AUC in CD1 mouse at 100 mg/kg, po; type: ADME, organism-based; parameters: dose 100 mg/kg, route oral; settings: plasma; how it was run: as §2
[18] = Bioavailability in CD1 mouse at 100 mg/kg, sc; type: ADME, organism-based; settings: in vivo; how it was run: as §2
[19] = Tmax in CD1 mouse at 100 mg/kg, sc; type: ADME, organism-based; parameters: dose 100 mg/kg, route subcutaneous; settings: in vivo; how it was run: as §2
[20] = AUC in CD1 mouse at 100 mg/kg, sc; type: ADME, organism-based; parameters: dose 100 mg/kg, route subcutaneous; settings: plasma; how it was run: as §2
[21] = Cmax in CD1 mouse at 25 mg/kg, iv; type: ADME, organism-based; parameters: dose 25 mg/kg, route intravenous; settings: in vivo; how it was run: as §3
Mus musculus [22] = assay: Bioavailability in CD1 mouse at 25 mg/kg, iv; type: ADME, organism-based; settings: in vivo; how it was run: as §3
[23] = Tmax in CD1 mouse at 100 mg/kg, po; type: ADME, organism-based; parameters: dose 100 mg/kg, route oral; settings: in vivo; how it was run: as §2
Mus musculus [24] = assay: Antiinflammatory activity in mouse assessed as inhibition of phorbol ester-induced ear edema at 3 mg/ear; type: functional

SMILES | IC50 [7] [nM] | Activity (Plasma [8]) [%] | percent change in ester [9] [%] | Activity (Plasma [11]) [%] | also measured
O=C(O)c1ccc(Oc2ccc3c(c2)COB3O)nc1 | – | – | – | – | IC50 (THP-1 [1]): > 10000 nM; IC50 (THP-1 [2]): > 10000 nM; IC50 (THP-1 [3]): > 10000 nM; IC50 (THP-1 [4]): > 10000 nM; IC50 (THP-1 [5]): > 10000 nM; inhibition [6]: 5%
O=C(O)c1ccc(Oc2ccc3c(c2)COB3O)cc1 | 6420 | – | – | – | –
CCCOC(=O)c1ccc(Oc2ccc3c(c2)COB3O)nc1 | 130 | -92.5 | -13.6 | 79.8 | Activity [10]: 0.5%
CCOC(=O)c1ccc(Oc2ccc3c(c2)COB3O)nc1 | 47 | -72.5 | -2.4 | – | Cmax [12]: 12700 ng/mL; IC50 (THP-1 [1]): 200 nM; half-life [13]: 61.8 min; Cmax [14]: 4390 ng/mL; bioavailability [15]: 10.8%; inhibition (INH) (Mus musculus [16]): 59%; IC50 (THP-1 [2]): 200 nM; AUC [17]: 1660 ng·h/mL; bioavailability [18]: 97.8%; IC50 (THP-1 [3]): 100 nM; IC50 (THP-1 [4]): 100 nM; Tmax [19]: 30 min; AUC [20]: 14500 ng·h/mL; IC50 (THP-1 [5]): 460 nM; Cmax [21]: 12500 ng/mL; F (Mus musculus [22]): 100%; Tmax [23]: 15 min
CCCCOC(=O)c1ccc(Oc2ccc3c(c2)COB3O)nc1 | 94.5 | -98 | -8.9 | 76.6 | Activity [10]: 0.4%
CCOC(=O)c1ccc(Oc2ccc3c(c2)COB3O)cc1 | 219 | -76.2 | -3.2 | 53.6 | –
COC(=O)c1ccc(Oc2ccc3c(c2)COB3O)cc1 | 287 | -43.6 | -8.9 | 29.4 | –
C[C@@H]1C[C@H]2[C@@H]3CCC4=CC(=O)C=C[C@]4(C)[C@@]3(F)[C@@H](O)C[C@]2(C)[C@@]1(O)C(=O)CO [DEXAMETHASONE] | – | – | – | – | inhibition (INH) (Mus musculus [16]): 68%
CC(C)OC(=O)c1ccc(Oc2ccc3c(c2)COB3O)cc1 | 130 | -58.9 | -10.6 | 27.6 | –
CCCOC(=O)c1ccc(Oc2ccc3c(c2)COB3O)cc1 | 763 | -94.9 | -8.8 | 58.8 | –
COc1ccc(C2CNC(=O)C2)cc1OC1CCCC1 (stereo not drawn) [ROLIPRAM] | – | – | – | – | inhibition (INH) (Mus musculus [16]): 6%; inhibition (INH) (Mus musculus [24]): 53%
N#Cc1ccc(Oc2ccc3c(c2)COB3O)cc1 [CRISABOROLE] | 490 | – | – | – | –
COC(=O)c1ccc(Oc2ccc3c(c2)COB3O)nc1 | 84 | -42.4 | -9.8 | 31.6 | Activity [10]: 0.4%
N#Cc1ccc(Oc2ccc3c(c2)COB3O)nc1 | 180 | – | – | – | –
CC(C)OC(=O)c1ccc(Oc2ccc3c(c2)COB3O)nc1 | 113 | -60.5 | 2.4 | 36.4 | Activity [10]: 1.4%
